This is an account of results in ChEMBL document CHEMBL4725346, “Syntheses and Evaluation of New Bisacridine Derivatives for Dual Binding of G-Quadruplex and i-Motif in Regulating Oncogene c-myc Expression” (J Med Chem, 2020).

Activity calls are given as the source filed them. No cut-off for these calls is given here.

In data set [1] the test system is SiHa. Kind of data set: Induction of apoptosis in human SiHa cells assessed as decrease in caspase-9 level incubated for 24 hrs by Western blot analysis. The settings on record: dose microM 0.6-2.4, time 24.0 hrs. It counts as functional, cell-based.
Data set [2] has as its system SiHa. The experiment in a line: Induction of apoptosis in human SiHa cells assessed as necrotic cells at 0.6 uM after 24 hrs by annexin V/FITC-propidium iodide staining-based flow cytometric method ( Rvb = 0.1%). It counts as functional.
The subject of data set [3] is SiHa. The experiment in a line: Induction of apoptosis in human SiHa cells assessed as necrotic cells at 1.2 uM after 24 hrs by annexin V/FITC-propidium iodide staining-based flow cytometric method ( Rvb = 0.1%). Format: functional.
Data set [4] concerns SiHa. The experiment in a line: Induction of apoptosis in human SiHa cells assessed as increase in cleaved caspase-7 level incubated for 24 hrs by Western blot analysis. Format: functional, cell-based. The settings on record: dose microM 0.6-2.4, time 24.0 hrs.
The test system of data set [5] is SiHa. The experiment in a line: Antitumor activity against human SiHa cells xenografted in BALB/c nude mouse assessed as reduction in tumor volume at 15 mg/kg, ip administered once per 2 days for 18 days (reference value: 750 mm3). Format: functional. The settings on record: time 18 day. In short, it runs like this:
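SiHa tumor fragments from donor xenografts (grown to about 1,000 mm³) implanted in the underarm of female BALB/c nude mice; six per group. Dosed ip once every two days for 18 days, saline as negative control, cisplatin 0.2 mg/kg as positive control. Tumor volume = length × width²/2. Tumors weighed at sacrifice.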

Data set [6] relates to SiHa. The experiment in a line: Induction of apoptosis in human SiHa cells assessed as necrotic cells at 2.4 uM after 24 hrs by annexin V/FITC-propidium iodide staining-based flow cytometric method ( Rvb = 0.1%). It counts as functional.
Data set [7] can be described thus: Stabilization of 5'-FAM/3'-TAMRA labeled hairpin DNA F10T (unknown origin) assessed as change in melting temperature at 1 uM by FRET assay (reference value: 59.1 degreeC).
Data set [8] has as its system Quadruplex DNA. The experiment in a line: Binding affinity to c-myc promoter G-quadruplex/i-motif in human SiHa cells assessed as reduction in c-myc expression incubated for 24 hrs by Western blot analysis. It counts as cell-based. In short, it runs like this: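 SiHa cells treated 24 h at 0, 0.625, 1.25 and 2.5 μM, then lysed in buffer with 1 mM PMSF. Protein measured by BCA, equal loads run on 8% gel and blotted to PVDF. Probed with anti-c-MYC and anti-β-actin (loading control), HRP anti-rabbit secondary, chemiluminescence read-out.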

The next data set deals with A-375. The experiment in a line: Antiproliferative activity against human A-375 cells after 48 hrs by MTT assay. Format: functional, cell-based. The settings on record: A-375, 48 h. In short, it runs like this: (§1)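 Cells seeded at 5.0×10^3 per well, pre-incubated 12 h at 37 °C, 5% CO2, then exposed to compounds for 48 h; DMSO-only control. MTT (2.5 mg/mL) added for 4 h, formazan dissolved in DMSO, absorbance at 570 nm. Each dose tested in triplicate; IC50 from percentage survival relative to negative control.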

The subject of data set [9] is SiHa. Kind of data set: Induction of cell cycle arrest in human SiHa cells assessed as accumulation of cells at G2/M phase at 0.60 uM after 24 hrs by propidium iodide staining based flow cytometry (reference value: 29.71%). Format: functional. The settings on record: dose 0.6 µM.
Data set [10] is described as follows: Stabilization of 5'-FAM/3'-TAMRA labeled c-myc promoter i-motif DNA FPy33T (unknown origin) assessed as change in melting temperature at 1 uM by FRET assay (reference value: 53.2 degreeC). In short, it runs like this: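 FRET melting of dual FAM/TAMRA-labelled FPy33T annealed in 1× BPES (30 mM potassium phosphate, 1 mM EDTA, 100 mM KCl), pH 5.5. Final 0.2 µM DNA with or without ligand. Excitation 470 nm, emission 530 nm, read every 1 °C over 37–99 °C. ΔTm taken against DNA alone.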

Data set [11] can be described thus: Binding affinity to c-myc promoter i-motif DNA Py33 (unknown origin) at 20 uM by isothermal titration calorimetry. In short, it runs like this:
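ITC at 20 °C on degassed solutions. Cell held preformed DNA ([…]). Syringe held ligand in the same buffer (50 μM for Pu27, 20 μM for Py33). 28 injections of 10 μL at 4 min intervals. Heats of dilution from ligand-into-buffer runs subtracted before model fitting.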

The nature of data set [12]: Stabilization of c-myc promoter i-motif DNA Py33 (unknown origin) assessed as decrease in positive peak intensity at pH 5.5 measured at 288 nanometer by CD spectroscopy. In short, it runs like this:
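Py33 at 1 µM in 1× BPES pH 5.5 (pH 6.8 random-coil reference), with or without ligand. Annealed at 95 °C for 5 min, cooled, kept at 4 °C overnight. CD spectra in a 4 mm cuvette over 230–350 nm, three scans averaged, buffer-corrected; peaks followed at 288 and 260 nm.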

In data set [13] the test system is SiHa. Kind of data set: Induction of apoptosis in human SiHa cells assessed as late apoptotic cells at 1.2 uM after 24 hrs by annexin V/FITC-propidium iodide staining-based flow cytometric method ( Rvb = 0.4%). Format: functional.
Data set [14] is described as follows: Binding affinity to 5'-biotin labeled c-myc promoter i-motif DNA Py33 (unknown origin) by surface plasmon resonance method. In short, it runs like this: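 SPR: 5'-biotin DNA diluted to 1 μM and captured (1000 RU) on a sensor chip, with a blank cell as reference. Running buffers: Py33 in 20 mM MES pH 5.8, 100 mM KCl, 0.05% Tween-20; Pu27 and duplex in 50 mM Tris-HCl pH 7.4, 100 mM KCl. Six ligand concentrations serially diluted from DMSO stock. Association 260 s, dissociation 300 s at 25 °C; NaOH regeneration; blank sensorgrams subtracted.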

The nature of data set [15]: Stabilization of c-myc promoter i-motif DNA Py33 (unknown origin) assessed as increase in slower migration band incubated overnight by silver staining based PAGE analysis. In short, it runs like this: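 Py33 (3 µM) co-annealed with increasing ligand in 1× BPES pH 6.8 at 95 °C for 5 min, cooled, held at 4 °C overnight. Run on native 20% acrylamide in 1× TBE at 140 V for 5 h at 5 °C, then silver-stained.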

Data set [16] concerns SiHa. The experiment in a line: Induction of cell cycle arrest in human SiHa cells assessed as accumulation of cells at G2/M phase at 0.30 uM after 24 hrs by propidium iodide staining based flow cytometry (reference value: 29.71%). Format: functional. The settings on record: dose 0.3 µM.
For data set [17], the system named is SiHa. Kind of data set: Antiproliferative activity against human SiHa cells after 48 hrs by MTT assay. Format: functional, cell-based. In short, it runs like this:
as §1

In a further data set the test system is HeLa. The experiment in a line: Antiproliferative activity against human Hela cells after 48 hrs by MTT assay. It counts as functional, cell-based. In short, it runs like this: as §1
Data set [18] in a line: Drug uptake in human SiHa cells. Format: ADME, cell-based.
In data set [19] the test system is Quadruplex DNA. The experiment in a line: Binding affinity to c-myc promoter G-quadruplex/i-motif in human SiHa cells assessed as reduction in c-myc mRNA level at 1.25 uM incubated for 24 hrs by qRT-PCR analysis. Further details: scale not given: the % may be the effect or the level left. Format: cell-based. In short, it runs like this:
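SiHa cells at 0, 0.625, 1.25 and 2.5 μM for 24 h; DMSO control. Total RNA extracted with TRIzol. 1.5 μg RNA reverse-transcribed with oligo dT18 and M-MLV (42 °C 60 min). PCR of 30 cycles (95/58/72 °C), products run on 1.2% agarose. β-actin as internal control; three repeats.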

As for `Cc1ccc2nc3ccc(C)cc3c(NCCCNCCNCCCNc3c4cc(C)ccc4nc4ccc(C)cc34)c2c1`, the Activity result in the data set with SiHa [1] is “Dose-dependent effect”; with SiHa [2] it was 0.5%; in the data set on SiHa [3], 4.6%; with SiHa [4], “Dose-dependent effect”; in the data set with SiHa [5] it was 450 mm3; with SiHa [6], 5.5%. Besides, the Activity entry in the data set on Quadruplex DNA [8] is “Dose-dependent effect”; in the data set with SiHa [9] it was 56.91%; in the data set with SiHa [13], 18.7%; in data set [15] it was “Dose-dependent effect”; with SiHa [16] it was 42.47%; in the data set with Quadruplex DNA [19] it was 40.1%. The results for the ΔTm in data set [7] and in data set [10] were 4.5 °C and 11 °C, respectively. The IC50 in the data set with A-375 worked out at 280 nM; with SiHa [17] it was 1220 nM; with HeLa it was 450 nM. The Kd worked out at 650 nM in [11] and 2400 nM in data set [14]. Moreover, in data set [12], the result was Active. Besides, the Drug uptake entry in data set [18] was “Active”.
